Experimental data published in publication PMC3558988 (Journal of Chemotherapy (Florence, Italy), 2013).

Tests used:
[1] = tested on: CA-MRSA (No. 32, CDC type USA300, PVL-positive); test: MIC by broth microdilution; format: cell-based; settings: Staphylococcus aureus
CA-MRSA = test: Neutropenic murine thigh infection model, single-dose response; format: in vivo, Staphylococcus aureus; settings: 24 hours
[2] = Plasma protein-binding by ultrafiltration; format: in vitro ADME; settings: mouse plasma, 0·1 to 2 μg/ml
[3] = Pharmacokinetics after single oral doses in MSSA-infected neutropenic mice; format: in vivo; settings: for fAUC0–24: free drug
MSSA ATCC 29213 = test: Neutropenic murine thigh infection model, efficacy and pharmacodynamics; format: in vivo, Staphylococcus aureus; settings: oral, neutropenic mice, 24 hours
[4] = tested on: three strains of S. aureus; test: MIC summary over the three test strains; format: cell-based, Staphylococcus aureus
In short: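 Broth microdilution MICs per CLSI guidelines, run in triplicate, for the test compound and a panel of comparator antimicrobials including linezolid. Tested against the three S. aureus isolates used in the study (one MSSA, one CA-MRSA, one HA-MRSA).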

[5] = cited from earlier work

With `CC[C@H]1OC(=O)[C@H](C)[C@@H](O[C@H]2C[C@@](C)(OC)[C@@H](O)[C@H](C)O2)[C@H](C)[C@@H](O[C@@H]2O[C@H](C)C[C@H](N(C)C)[C@H]2O)[C@](C)(O)C[C@@H](C)C(=O)[C@H](C)[C@@H](O)[C@]1(C)O` [Erythromycin] the MIC [1] was > 32 µg/mL.
In the case of `CCC[C@@H]1C[C@@H](C(=O)N[C@@H]([C@H]2O[C@H](SC)[C@H](O)[C@@H](O)[C@H]2O)[C@H](C)Cl)N(C)C1` [Clindamycin], the MIC [1] is reported as > 16 µg/mL.
For `CC(=O)NC[C@H]1CN(c2ccc(N3CCOCC3)c(F)c2)C(=O)O1` [Linezolid], the “effect on bacterial growth” value (CA-MRSA; 10 and 40 mg/kg single oral dose) was “some suppression of growth” and the “doses required to achieve consistent reductions in CFU” value (CA-MRSA; single oral dose) was ≥ 100 mg/kg.
In the case of `Cc1c(CN(C)C(=O)/C=C/c2cnc3c(c2)CCC(=O)N3)oc2ccccc12` [AFN-1252], the “concentration dependence of protein binding” value [2] is reported as “no concentration-dependent binding”, the “fAUC0–24” value ([3]; 5 mg/kg single oral dose) is reported as 113 ng·h/mL and the “fAUC0–24” value ([3]; 10 mg/kg single oral dose) is reported as 141 ng·h/mL. The “fAUC0–24” value ([3]; 30 mg/kg single oral dose) was 160 ng·h/mL, the “fAUC0–24” value ([3]; 100 mg/kg single oral dose) was 285 ng·h/mL and the “PK profile (dose proportionality of fAUC, fCmax, Tmax)” value ([3]; single oral doses 2·5-100 mg/kg) was “non-linear exposures”. The “dose giving marked reduction in bacterial count relative to time 0” value (CA-MRSA; single oral dose) was ≥ 10 mg/kg, the “doses giving reductions in total bacterial count of 1 log and greater compared to time 0” value (MSSA ATCC 29213; MSSA) was ≥ 20 mg/kg and the “dose at which reduction in MSSA growth rate began” value (MSSA ATCC 29213) was 5 mg/kg. The “level of activity (MIC) greater than linezolid” value [4] was “at least 500 fold”, the “level of activity (MIC) greater than other antibacterials tested” value [4] was “at least 32 fold” and the permeability ([5]; BCS) was “high”. For the same molecule, the “Biopharmaceutics Classification System class” value [5] was “Class 2”.
